Measurements reported in ChEMBL document CHEMBL2311405, “Synthesis and biological evaluation of indenoisoquinolines that inhibit both tyrosyl-DNA phosphodiesterase I (Tdp1) and topoisomerase I (Top1)” (J Med Chem, 2013).
The source made the active and inactive calls. The rule behind the calls is not given here.

Experiments:
[1] = tested on: SF-539; assay: Growth inhibition of human SF539 cells; type: functional
Procedure, shortened: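 Human cancer cell line panel, compounds tested at concentrations up to 10 μM. GI50 per cell line is the mean of two determinations where a standard error is given, otherwise from one determination.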

[2] = tested on: HOP-62; assay: Growth inhibition of human HOP62 cells; type: functional
[3] = tested on: HCT-116; assay: Growth inhibition of human HCT116 cells; type: functional
[4] = tested on: SN12C; assay: Growth inhibition of human SN12C cells; type: functional
[5] = tested on: UACC-62; assay: Growth inhibition of human UACC62 cells; type: functional
[6] = target: T1, DNA topoisomerase 1 (Homo sapiens) (UniProt P11387); assay: Inhibition of recombinant Top1 (unknown origin) using 3'-[32P]-end-labeled 117 bp oligonucleotide as substrate after 20 mins by SDS-PAGE analysis relative to 1 uM camptothecin
T1 sequence (whole entry): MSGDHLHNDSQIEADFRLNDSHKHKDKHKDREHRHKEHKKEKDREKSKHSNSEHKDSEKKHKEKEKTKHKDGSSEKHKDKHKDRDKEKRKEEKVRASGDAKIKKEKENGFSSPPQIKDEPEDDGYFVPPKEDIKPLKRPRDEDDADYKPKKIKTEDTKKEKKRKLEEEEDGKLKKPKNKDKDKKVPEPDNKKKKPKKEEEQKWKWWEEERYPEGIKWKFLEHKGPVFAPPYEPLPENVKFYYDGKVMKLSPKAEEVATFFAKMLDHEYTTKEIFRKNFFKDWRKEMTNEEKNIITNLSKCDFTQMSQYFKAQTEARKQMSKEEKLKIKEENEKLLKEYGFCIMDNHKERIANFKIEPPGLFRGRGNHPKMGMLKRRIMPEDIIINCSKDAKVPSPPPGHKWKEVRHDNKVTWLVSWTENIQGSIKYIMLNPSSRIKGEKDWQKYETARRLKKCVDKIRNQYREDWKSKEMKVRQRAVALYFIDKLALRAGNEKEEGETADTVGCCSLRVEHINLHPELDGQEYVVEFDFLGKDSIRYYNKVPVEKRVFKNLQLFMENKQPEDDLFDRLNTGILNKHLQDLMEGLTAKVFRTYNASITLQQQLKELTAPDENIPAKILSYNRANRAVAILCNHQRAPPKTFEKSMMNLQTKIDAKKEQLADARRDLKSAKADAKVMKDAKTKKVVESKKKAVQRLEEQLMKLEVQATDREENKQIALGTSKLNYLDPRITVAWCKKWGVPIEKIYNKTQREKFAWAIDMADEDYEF

Row | GI50 [3] [nM] | inhibition [6] | Compound | GI50 [1] [nM] | GI50 [2] [nM] | GI50 [4] [nM] | GI50 [5] [nM]
1 | < 10 | Active | COc1ccc2c(c1)C(=O)c1c-2n(CCCN)c(=O)c2cc([N+](=O)[O-])ccc12 | < 10 | < 10 | < 10 | < 10
2 |  | Active | COc1cccc2c1-c1c(c3ccc([N+](=O)[O-])cc3c(=O)n1CCCN)C2=O |  |  |  | 
